The target of assay [1] is T1, Cholinesterase (Homo sapiens, UniProt P06276). The assay is described as follows: Inhibition of human plasma BuChE by modified Ellman's spectrophotometric method. Type of assay: cell-free. The procedure, abridged:
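Purified human plasma BuChE (~0.05 units in 0.1% gelatin) in DTNB buffer at pH 8.0, 23 °C, read at 412 nm. Inhibitors first screened in 1:10 serial dilutions in 50% acetonitrile. Lineweaver–Burk plots used butyrylthiocholine 3 × 10^-5–1.6 × 10^-4 M without inhibitor and at two inhibitor concentrations. Ki taken as the x-intercept of the slope replot. Runs generally at least in triplicate and averaged.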
For orientation: Ellman's reagent forms a yellow product with free thiols.

The target of assay [2] is T2, Acetylcholinesterase (Homo sapiens, UniProt P22303). The assay is described as follows: Inhibition of human recombinant AChE by modified Ellman's spectrophotometric method.
T2 sequence (P22303 whole entry): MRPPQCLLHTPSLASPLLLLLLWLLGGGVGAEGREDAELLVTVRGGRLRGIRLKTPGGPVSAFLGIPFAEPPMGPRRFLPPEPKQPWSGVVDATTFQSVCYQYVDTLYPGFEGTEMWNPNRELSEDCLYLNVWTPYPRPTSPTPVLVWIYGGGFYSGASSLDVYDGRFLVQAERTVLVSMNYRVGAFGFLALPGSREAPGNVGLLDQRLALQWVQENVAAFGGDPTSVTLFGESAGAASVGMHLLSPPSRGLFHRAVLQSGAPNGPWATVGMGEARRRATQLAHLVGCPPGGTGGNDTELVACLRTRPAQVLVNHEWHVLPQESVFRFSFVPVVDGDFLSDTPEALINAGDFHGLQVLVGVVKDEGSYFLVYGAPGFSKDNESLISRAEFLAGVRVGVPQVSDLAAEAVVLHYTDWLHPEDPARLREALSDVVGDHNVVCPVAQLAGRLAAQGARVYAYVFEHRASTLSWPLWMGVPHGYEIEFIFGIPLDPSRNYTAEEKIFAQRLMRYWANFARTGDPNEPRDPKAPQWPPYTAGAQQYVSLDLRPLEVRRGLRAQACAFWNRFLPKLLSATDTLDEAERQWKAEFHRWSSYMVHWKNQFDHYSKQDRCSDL
For assay [3], the species on record is Homo sapiens. The experiment in a line: Inhibition of human BuChE D70G mutant at 50 nM by modified Ellman's spectrophotometric method. The gist of the method: (§1)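 Recombinant human BuChE mutants (D70G, F329A, Y332A), with wild-type BuChE for comparison, tested by modified Ellman assay. Buffered DTNB (usually pH 8.0), 23 °C, single butyrylthiocholine concentration of 1.6 × 10^-4 M final. Inhibitor added in 50% aqueous acetonitrile (final 1.67% v/v). Rate read at 412 nm every 5 s for 1 min.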

Assay [4] is filed under the species Homo sapiens. The assay is described as follows: Inhibition of human BuChE Y332A mutant assessed as residual activity at 500 nM by modified Ellman's spectrophotometric method relative to control. The procedure, abridged:
as §1

The species entered for assay [5] is Homo sapiens. The experiment in a line: Inhibition of human BuChE F329A mutant at 500 nM by modified Ellman's spectrophotometric method. The gist of the method:
as §1

The target of assay [6] is T2, Acetylcholinesterase. The assay is described as follows: Inhibition of human AChE at 1.8 uM by Michaelis-Menten analysis in presence of 10 mM acetylthiocholine as substrate. The procedure, abridged:
(§2)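 Purified recombinant human AChE (~0.03 units in 0.1% aqueous gelatin) in buffered DTNB (usually pH 8.0) at 23 °C. Fixed enzyme and inhibitor concentrations across acetylthiocholine 0.039–40 mM. Inhibitor added in 50% aqueous acetonitrile (final 1.67% v/v). Hydrolysis rate (ΔA/min) read at 412 nm every 5 s for 1 min. Michaelis–Menten plots of rate versus substrate concentration.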

Assay [7] addresses T2, Acetylcholinesterase. The assay is described as follows: Inhibition of human AChE at 1.8 uM by Michaelis-Menten analysis in presence of 20 mM acetylthiocholine as substrate. The procedure, abridged:
as §2

The target in assay [8] is T1, Cholinesterase. Particulars: 50 nM.
The target in assay [9] is T1, Cholinesterase. The conditions noted are these: 500 nM.
For assay [10], the target named is T1, Cholinesterase. The conditions noted are these: 1.8 uM.
The target of assay [11] is T1, Cholinesterase. Particulars: 1.8 uM. The source holds these as a separate data set.

By Ki is commonly meant a dissociation constant, usually derived from enzyme kinetics or from competition with a known ligand. By inhibition is commonly meant the share of the control response that was lost under treatment.

The source made the active and inactive calls. The calls are words filed in the database; no cut-off is given here.

T1 sequence (P06276 whole entry): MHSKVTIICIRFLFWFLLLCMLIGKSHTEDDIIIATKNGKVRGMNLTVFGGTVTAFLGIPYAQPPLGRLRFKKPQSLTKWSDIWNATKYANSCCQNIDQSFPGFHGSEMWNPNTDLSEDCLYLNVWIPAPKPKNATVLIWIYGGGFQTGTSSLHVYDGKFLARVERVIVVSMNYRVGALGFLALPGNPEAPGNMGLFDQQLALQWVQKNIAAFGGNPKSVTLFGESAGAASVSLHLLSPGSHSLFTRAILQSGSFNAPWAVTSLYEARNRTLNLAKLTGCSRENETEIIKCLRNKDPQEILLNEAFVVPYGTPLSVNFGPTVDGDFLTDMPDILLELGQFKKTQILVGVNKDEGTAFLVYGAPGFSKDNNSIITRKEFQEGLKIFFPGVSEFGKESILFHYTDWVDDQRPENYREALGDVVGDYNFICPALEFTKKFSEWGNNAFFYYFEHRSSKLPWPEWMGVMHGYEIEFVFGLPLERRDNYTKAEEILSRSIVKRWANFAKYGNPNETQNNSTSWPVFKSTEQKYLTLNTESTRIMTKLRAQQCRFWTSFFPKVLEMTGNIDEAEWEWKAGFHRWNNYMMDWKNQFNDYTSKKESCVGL

As for `O=C(NC1CCCCC1)N1c2ccccc2Sc2ccccc21`, the Ki at Cholinesterase [1] is 2.81 µM; on Acetylcholinesterase [2] it was “Not Active”.
Taken in the same sequence, the figures for `CCCN(CCC)C(=O)N1c2ccccc2Sc2ccccc21` were 0.43 µM and “Not Active”.
Taken in the same sequence, the figures for `O=C(N1CCCC1)N1c2ccccc2Sc2ccccc21` were 0.56 µM and “Not Active”.
In the case of `NC(=O)N1c2ccccc2Sc2ccccc21`, the figures for the Ki at Cholinesterase [1] and on Acetylcholinesterase [2] (read-out: Ki) were 90.8 µM and 89.3 µM, respectively.
With `O=C(NC1CCCC1)N1c2ccccc2Sc2ccccc21`, the values for the Ki at Cholinesterase [1] and at Acetylcholinesterase [2] were 2.99 µM and “Not Active”, respectively.
With `Cc1ccccc1NC(=O)N1c2ccccc2Sc2ccccc21`, the Ki was 0.71 µM at Cholinesterase [1] and “Not Active” on Acetylcholinesterase [2].
The matching figures for `CCCCNC(=O)N1c2ccccc2Sc2ccccc21`: 24.7 µM and “Not Active”.
In the case of `O=C(NCCN1CCCC1)N1c2ccccc2Sc2ccccc21`, the figures for the Ki at Cholinesterase [1] and on Acetylcholinesterase [2] (read-out: Ki) were 0.21 µM and 29.4 µM, respectively.
Taken in the same sequence, the figures for `CNC(=O)N1c2ccccc2Sc2ccccc21` were 18.3 µM and 9.36 µM.
For `O=C(NCCCN1CCOCC1)N1c2ccccc2Sc2ccccc21`, the Ki on Cholinesterase [1] was 7.86 µM; on Acetylcholinesterase [2], “Not Active”.
The matching figures for `CC(C)N(C(=O)N1c2ccccc2Sc2ccccc21)C(C)C`: 0.18 µM and “Not Active”.
Taken in the same sequence, the figures for `O=C(NC1CCC1)N1c2ccccc2Sc2ccccc21` were 10 µM and “Not Active”.
Taken in the same sequence, the figures for `CCN(CC)C(=O)N1c2ccccc2Sc2ccccc21` were 1.05 µM and “Not Active”.
In the case of `CCCNC(=O)N1c2ccccc2Sc2ccccc21`, the Ki on Cholinesterase [1] was 20.5 µM; on Acetylcholinesterase [2], “Not Active”.
As for `CN(C)C(=O)N1c2ccccc2Sc2ccccc21`, the results for the Ki on Cholinesterase [1] and on Acetylcholinesterase [2] (read-out: Ki) were 9.2 µM and 400 µM, respectively.
Taken in the same sequence, the figures for `CCN(CC)CCNC(=O)N1c2ccccc2Sc2ccccc21` were 0.51 µM and 16.3 µM.
On to `O=C(Nc1ccc(Cl)cc1)N1c2ccccc2Sc2ccccc21`, for which the Ki is 4.69 µM on Cholinesterase [1] and “Not Active” at Acetylcholinesterase [2].
Take `O=C(N1CCCCC1)N1c2ccccc2Sc2ccccc21`: the Ki on Cholinesterase [1] is 1.56 µM; at Acetylcholinesterase [2], “Not Active”.
Take `O=C(Nc1ccccc1)N1c2ccccc2Sc2ccccc21`: the Ki on Cholinesterase [1] was 0.31 µM; at Acetylcholinesterase [2], “Not Active”.
The matching figures for `Cc1ccc(NC(=O)N2c3ccccc3Sc3ccccc32)cc1`: 12.1 µM and “Not Active”.
In the case of `CC(C)NC(=O)N1c2ccccc2Sc2ccccc21`, the Ki came out at 3.41 µM at Cholinesterase [1] and 691 µM at Acetylcholinesterase [2] (read-out: Ki).
`O=C(NCc1cccc2ccccc12)N1c2ccccc2Sc2ccccc21`: the values for the Ki at Cholinesterase [1] and on Acetylcholinesterase [2] were 0.15 µM and “Not Active”, respectively.
The matching figures for `CC(C)(C)NC(=O)N1c2ccccc2Sc2ccccc21`: 10.6 µM and “Not Active”.
The matching figures for `COCCNC(=O)N1c2ccccc2Sc2ccccc21`: 29.1 µM and “Not Active”.
The matching figures for `O=C(NC1CC1)N1c2ccccc2Sc2ccccc21`: 42.5 µM and “Not Active”.
For `CC(C)(C)CNC(=O)N1c2ccccc2Sc2ccccc21`, the Ki was 2.66 µM at Cholinesterase [1] and “Not Active” on Acetylcholinesterase [2].
Taken in the same sequence, the figures for `O=C(NC12CC3CC(CC(C3)C1)C2)N1c2ccccc2Sc2ccccc21` were 0.35 µM and “Not Active”.
In the case of `COc1ccc(NC(=O)N2c3ccccc3Sc3ccccc32)cc1`, the Ki was 9.63 µM on Cholinesterase [1] and “Not Active” on Acetylcholinesterase [2].
Taken in the same sequence, the figures for `O=C(NCCc1ccccc1)N1c2ccccc2Sc2ccccc21` were 0.19 µM and “Not Active”.
With `CCNC(=O)N1c2ccccc2Sc2ccccc21`, the results for the Ki at Cholinesterase [1] and at Acetylcholinesterase [2] (read-out: Ki) were 35 µM and 1450 µM, respectively.
`O=C(NCc1ccccc1)N1c2ccccc2Sc2ccccc21`: the Ki on Cholinesterase [1] was 4.45 µM; at Acetylcholinesterase [2], “Not Active”.
Taken in the same sequence, the figures for `CN(CCCNC(=O)N1c2ccccc2Sc2ccccc21)c1ccccc1` were 0.25 µM and “Not Active”.
The matching figures for `O=C(N1CCOCC1)N1c2ccccc2Sc2ccccc21`: 7.1 µM and “Not Active”.
Consider `O=C(NCCN1CCCCC1)N1c2ccccc2Sc2ccccc21`, for which the Ki at Cholinesterase [1] came out at 0.02 µM; at Acetylcholinesterase [2] (read-out: Ki), 0.62 µM.
As to `CC(C)N(CCNC(=O)N1c2ccccc2Sc2ccccc21)C(C)C`, the Ki on Cholinesterase [1] amounted to 0.009 µM; on Acetylcholinesterase [2] (read-out: Ki) it was 0.81 µM. The inhibition result in the assay listed under Homo sapiens [3], on Acetylcholinesterase [7] and on Cholinesterase [11] was “inactive” each time. In addition, the Activity in the assay listed under Homo sapiens [4] came out at 50%. Moreover, the inhibition result in the assay listed under Homo sapiens [5], on Acetylcholinesterase [6], at Cholinesterase [9] and on Cholinesterase [10] was “Active” in each case. At Cholinesterase [8], this compound displayed an inhibition of 50%.
Consider `CN1CCN(C(=O)N2c3ccccc3Sc3ccccc32)CC1`, for which the results for the Ki on Cholinesterase [1] and on Acetylcholinesterase [2] were 17.1 µM and “Not Active”, respectively.
The matching figures for `O=C(NCCN1CCOCC1)N1c2ccccc2Sc2ccccc21`: 6.91 µM and “Not Active”.

These data come from ChEMBL document CHEMBL1157634, “Differential binding of phenothiazine urea derivatives to wild-type human cholinesterases and butyrylcholinesterase mutants” (Bioorg Med Chem, 2010).
